Laboratory results from ChEMBL document CHEMBL4376814, “Novel cyclin-dependent kinase 9 (CDK9) inhibitor with suppression of cancer stemness activity against non-small-cell lung cancer” (Eur J Med Chem, 2019).
Calls of active or inactive are those of the source. The calls are words filed in the database; no cut-off is given here.

Experiments:
[1] = biological target: Protein kinase C iota type (Homo sapiens) (UniProt P41743); assay: Inhibition of recombinant full-length human PKCiota at 1 uM using ERMRPRKRQGSVRRRV as substrate measured after 40 mins in presence of [gamma33P]ATP by scintillation counting method relative to control
[2] = biological target: Cyclin-dependent kinase 2/cyclin E1 (Homo sapiens) (UniProt P24864+P24941); assay: Inhibition of recombinant full-length human CDK2/cyclinE at 1 uM using Histone H1 as substrate measured after 40 mins in presence of [gamma33P]ATP by scintillation counting method relative to control; type: protein-complex assay
NCI-H1299 [3] = assay: Induction of apoptosis in human H1299 cells assessed as late apoptotic cells at 0.25 uM after 48 hrs by AnnexinV-FITC/PI staining-based flow cytometric analysis (reference value: 1.77%); type: functional
[4] = biological target: Ephrin type-B receptor 1 (Homo sapiens) (UniProt P54762); assay: Inhibition of recombinant human EphB1 (564 to end residues) at 1 uM using KVEKIGEGTYGVVYK as substrate measured after 40 mins in presence of [gamma33P]ATP by scintillation counting method relative to control
Sequence of Ephrin type-B receptor 1 (Homo sapiens) (P54762 whole entry): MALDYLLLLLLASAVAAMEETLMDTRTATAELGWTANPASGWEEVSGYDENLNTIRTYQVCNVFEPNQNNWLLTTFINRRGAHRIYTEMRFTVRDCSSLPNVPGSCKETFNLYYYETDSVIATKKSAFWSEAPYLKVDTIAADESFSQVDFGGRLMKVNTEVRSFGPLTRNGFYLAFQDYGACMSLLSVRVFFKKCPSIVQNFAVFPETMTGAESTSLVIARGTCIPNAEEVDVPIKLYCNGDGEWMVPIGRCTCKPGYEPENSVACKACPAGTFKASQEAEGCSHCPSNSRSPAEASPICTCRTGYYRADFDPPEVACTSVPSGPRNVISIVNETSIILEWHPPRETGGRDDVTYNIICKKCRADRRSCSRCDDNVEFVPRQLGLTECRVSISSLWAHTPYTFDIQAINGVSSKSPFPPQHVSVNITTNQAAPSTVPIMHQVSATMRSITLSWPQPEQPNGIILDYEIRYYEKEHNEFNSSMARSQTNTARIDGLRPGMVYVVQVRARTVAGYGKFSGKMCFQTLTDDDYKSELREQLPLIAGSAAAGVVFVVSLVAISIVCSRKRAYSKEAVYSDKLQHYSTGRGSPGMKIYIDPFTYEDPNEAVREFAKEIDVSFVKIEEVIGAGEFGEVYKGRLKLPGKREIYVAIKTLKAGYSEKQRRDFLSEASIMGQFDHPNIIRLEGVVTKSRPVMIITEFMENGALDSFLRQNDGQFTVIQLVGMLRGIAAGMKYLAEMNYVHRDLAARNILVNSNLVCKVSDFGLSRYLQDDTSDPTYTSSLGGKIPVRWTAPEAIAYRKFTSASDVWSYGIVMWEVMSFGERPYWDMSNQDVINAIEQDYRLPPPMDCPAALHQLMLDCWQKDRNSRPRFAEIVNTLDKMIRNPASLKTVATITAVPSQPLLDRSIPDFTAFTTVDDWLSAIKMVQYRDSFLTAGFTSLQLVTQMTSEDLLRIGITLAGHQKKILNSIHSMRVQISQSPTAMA

[5] = biological target: Cyclin-dependent kinase 9 (Homo sapiens) (UniProt P50750); conditions: A549, 0.25 to 1 uM
Sequence of Cyclin-dependent kinase 9 (Homo sapiens) (P50750 whole entry): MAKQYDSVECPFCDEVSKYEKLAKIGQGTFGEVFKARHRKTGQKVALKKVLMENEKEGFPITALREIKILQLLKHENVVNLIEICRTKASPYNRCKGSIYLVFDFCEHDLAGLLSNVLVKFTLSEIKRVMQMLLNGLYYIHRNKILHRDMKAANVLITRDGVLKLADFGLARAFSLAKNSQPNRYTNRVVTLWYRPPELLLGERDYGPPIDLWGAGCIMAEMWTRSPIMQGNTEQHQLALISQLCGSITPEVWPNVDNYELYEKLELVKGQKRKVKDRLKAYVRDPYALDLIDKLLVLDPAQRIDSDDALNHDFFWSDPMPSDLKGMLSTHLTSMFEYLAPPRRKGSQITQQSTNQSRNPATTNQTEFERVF

[6] = test system: Receptor tyrosine-protein kinase erbB-2 (Homo sapiens), P04626 [G778D]; assay: Inhibition of recombinant human ErbB2 (676 to end residues) G778D mutant at 1 uM using poly(Glu, Tyr) 4:1 as substrate measured after 40 mins in presence of [gamma33P]ATP by scintillation counting method relative to control
[7] = biological target: Wee1-like protein kinase (Homo sapiens) (UniProt P30291); assay: Inhibition of recombinant human Wee1 (214 to end residues) at 1 uM using LSNLYHQGKFLQTFCGSPLYRRR as substrate measured after 40 mins in presence of [gamma33P]ATP by scintillation counting method relative to control
Sequence of Wee1-like protein kinase (Homo sapiens) (P30291 whole entry, looked up): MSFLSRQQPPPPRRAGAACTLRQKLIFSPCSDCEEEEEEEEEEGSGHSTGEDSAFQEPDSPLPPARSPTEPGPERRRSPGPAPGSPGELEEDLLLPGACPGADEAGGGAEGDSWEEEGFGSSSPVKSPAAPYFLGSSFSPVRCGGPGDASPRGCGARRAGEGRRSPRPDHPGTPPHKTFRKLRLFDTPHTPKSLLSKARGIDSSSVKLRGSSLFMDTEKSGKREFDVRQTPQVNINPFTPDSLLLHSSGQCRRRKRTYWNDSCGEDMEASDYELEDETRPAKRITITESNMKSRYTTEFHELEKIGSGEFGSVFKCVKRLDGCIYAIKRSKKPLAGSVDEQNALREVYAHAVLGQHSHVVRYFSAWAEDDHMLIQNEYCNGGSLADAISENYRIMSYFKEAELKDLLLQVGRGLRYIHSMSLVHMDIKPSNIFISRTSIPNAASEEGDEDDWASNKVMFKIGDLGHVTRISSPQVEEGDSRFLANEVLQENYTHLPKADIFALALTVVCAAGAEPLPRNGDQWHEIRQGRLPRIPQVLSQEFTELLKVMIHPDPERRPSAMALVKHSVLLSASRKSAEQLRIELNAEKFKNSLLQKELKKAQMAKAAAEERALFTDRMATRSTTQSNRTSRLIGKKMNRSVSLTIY

[8] = biological target: NUAK family SNF1-like kinase 1 (Homo sapiens) (UniProt O60285); assay: Inhibition of recombinant human ARK5 (2 to end residues) at 1 uM using KKKVSRSGLYRSPSMPENLNRPR as substrate measured after 40 mins in presence of [gamma33P]ATP by scintillation counting method relative to control
Sequence of NUAK family SNF1-like kinase 1 (Homo sapiens) (O60285 whole entry): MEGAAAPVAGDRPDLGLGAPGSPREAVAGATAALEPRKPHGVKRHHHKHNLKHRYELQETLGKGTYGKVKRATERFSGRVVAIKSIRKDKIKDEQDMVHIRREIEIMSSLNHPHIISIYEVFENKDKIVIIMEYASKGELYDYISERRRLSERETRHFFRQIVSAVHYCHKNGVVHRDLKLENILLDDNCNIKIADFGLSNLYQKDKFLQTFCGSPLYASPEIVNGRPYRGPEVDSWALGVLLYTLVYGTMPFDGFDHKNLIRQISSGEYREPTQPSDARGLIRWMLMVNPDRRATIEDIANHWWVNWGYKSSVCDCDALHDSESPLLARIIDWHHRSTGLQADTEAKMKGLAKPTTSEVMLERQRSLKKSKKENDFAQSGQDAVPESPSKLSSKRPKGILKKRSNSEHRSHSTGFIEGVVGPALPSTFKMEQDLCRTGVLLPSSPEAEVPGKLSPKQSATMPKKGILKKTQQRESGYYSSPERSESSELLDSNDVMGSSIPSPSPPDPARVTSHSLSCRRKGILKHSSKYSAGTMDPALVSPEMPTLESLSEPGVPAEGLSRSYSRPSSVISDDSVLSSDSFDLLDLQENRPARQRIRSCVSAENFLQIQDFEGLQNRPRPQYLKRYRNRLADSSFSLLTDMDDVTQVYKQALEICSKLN

[9] = biological target: Protein kinase C delta type (Homo sapiens) (UniProt Q05655); assay: Inhibition of recombinant human PKCdelta (2 to end residues) at 1 uM using ERMRPRKRQGSVRRR as substrate measured after 40 mins in presence of [gamma33P]ATP by scintillation counting method relative to control
Sequence of Protein kinase C delta type (Homo sapiens) (Q05655 whole entry, looked up): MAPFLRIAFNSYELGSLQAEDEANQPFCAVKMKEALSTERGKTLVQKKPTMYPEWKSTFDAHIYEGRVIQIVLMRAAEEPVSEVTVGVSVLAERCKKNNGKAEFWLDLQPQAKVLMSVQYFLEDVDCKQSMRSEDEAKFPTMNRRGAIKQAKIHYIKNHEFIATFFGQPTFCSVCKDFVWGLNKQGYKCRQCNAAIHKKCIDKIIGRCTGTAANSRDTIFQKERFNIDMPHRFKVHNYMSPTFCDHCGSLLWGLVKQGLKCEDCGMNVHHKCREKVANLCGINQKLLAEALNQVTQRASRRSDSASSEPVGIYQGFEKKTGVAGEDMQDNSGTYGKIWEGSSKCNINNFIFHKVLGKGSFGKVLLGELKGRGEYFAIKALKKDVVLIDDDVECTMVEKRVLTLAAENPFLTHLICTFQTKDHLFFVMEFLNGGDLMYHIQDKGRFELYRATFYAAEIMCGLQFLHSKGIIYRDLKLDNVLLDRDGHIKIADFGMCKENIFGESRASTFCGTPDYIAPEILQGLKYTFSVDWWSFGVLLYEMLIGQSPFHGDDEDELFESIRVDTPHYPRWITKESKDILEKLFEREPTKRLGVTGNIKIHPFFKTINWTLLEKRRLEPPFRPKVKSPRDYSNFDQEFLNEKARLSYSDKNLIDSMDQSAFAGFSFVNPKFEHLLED

[10] = test system: Mast/stem cell growth factor receptor Kit (Homo sapiens), P10721 [V560G]; assay: Inhibition of recombinant human cKit (544 to end residues) V560G mutant at 1 uM using GGMEDIYFEFMGGKKK as substrate measured after 40 mins in presence of [gamma33P]ATP by scintillation counting method relative to control
Sequence of Mast/stem cell growth factor receptor Kit (Homo sapiens), P10721 [V560G] (P10721 whole entry V560G): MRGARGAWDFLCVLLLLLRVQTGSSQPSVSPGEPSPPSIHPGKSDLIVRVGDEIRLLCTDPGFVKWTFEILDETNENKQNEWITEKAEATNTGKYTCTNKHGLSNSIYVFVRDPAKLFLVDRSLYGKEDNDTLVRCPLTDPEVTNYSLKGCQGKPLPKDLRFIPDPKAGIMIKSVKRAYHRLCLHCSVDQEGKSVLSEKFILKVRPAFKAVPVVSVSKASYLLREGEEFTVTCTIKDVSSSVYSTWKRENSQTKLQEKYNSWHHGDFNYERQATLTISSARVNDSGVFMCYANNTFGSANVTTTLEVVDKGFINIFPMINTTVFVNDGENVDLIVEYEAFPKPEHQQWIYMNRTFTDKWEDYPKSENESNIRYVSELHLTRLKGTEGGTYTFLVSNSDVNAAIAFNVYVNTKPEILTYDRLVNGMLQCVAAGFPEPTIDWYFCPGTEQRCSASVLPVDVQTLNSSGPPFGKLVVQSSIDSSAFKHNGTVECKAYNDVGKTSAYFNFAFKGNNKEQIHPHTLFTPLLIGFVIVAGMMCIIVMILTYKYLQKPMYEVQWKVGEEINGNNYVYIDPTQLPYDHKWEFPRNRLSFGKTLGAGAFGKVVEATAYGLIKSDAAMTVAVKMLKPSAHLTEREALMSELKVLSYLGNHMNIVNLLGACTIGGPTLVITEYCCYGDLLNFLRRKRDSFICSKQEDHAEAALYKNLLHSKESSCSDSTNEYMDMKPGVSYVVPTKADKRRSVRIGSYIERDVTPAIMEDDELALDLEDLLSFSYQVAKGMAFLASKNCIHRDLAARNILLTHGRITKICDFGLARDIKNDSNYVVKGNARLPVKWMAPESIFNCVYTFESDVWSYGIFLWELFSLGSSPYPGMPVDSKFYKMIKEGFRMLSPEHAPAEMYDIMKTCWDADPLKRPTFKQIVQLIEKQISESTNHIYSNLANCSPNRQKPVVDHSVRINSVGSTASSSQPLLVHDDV
Procedure, shortened: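 Single-point inhibition at 1 µM was measured in the Eurofins KinaseProfiler panel. Values are the mean of two independent experiments.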

[11] = test system: Serine/threonine-protein kinase Sgk1 (Homo sapiens), O00141 [S422D]; assay: Inhibition of recombinant human SGK S422D mutant (60 to end residues) at 1 uM using GRPRTSSFAEGKK as substrate measured after 40 mins in presence of [gamma33P]ATP by scintillation counting method relative to control
Sequence of Serine/threonine-protein kinase Sgk1 (Homo sapiens), O00141 [S422D] (O00141 whole entry S422D): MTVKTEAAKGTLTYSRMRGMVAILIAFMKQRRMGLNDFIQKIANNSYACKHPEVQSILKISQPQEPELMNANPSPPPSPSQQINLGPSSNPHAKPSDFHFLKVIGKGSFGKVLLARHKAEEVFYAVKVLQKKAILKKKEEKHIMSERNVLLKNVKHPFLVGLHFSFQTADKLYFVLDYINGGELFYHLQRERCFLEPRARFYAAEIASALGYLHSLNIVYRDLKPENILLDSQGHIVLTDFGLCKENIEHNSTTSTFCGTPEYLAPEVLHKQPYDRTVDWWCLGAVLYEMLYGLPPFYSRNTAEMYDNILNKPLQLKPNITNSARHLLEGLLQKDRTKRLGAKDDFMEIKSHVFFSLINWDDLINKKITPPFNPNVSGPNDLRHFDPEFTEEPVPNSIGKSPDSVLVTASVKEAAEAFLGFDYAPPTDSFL

NCI-H1299 [12] = assay: Inhibition of tumorsphere formation in human H1299 cells after 2 weeks by microscopic analysis; type: functional, cell-based

Structure (SMILES): CN(C)C(=O)c1cc2cnc(Nc3ccc(NC(=O)CCCCCCCN=C=S)cc3)nc2n1C1CCCC1
- inhibition [1]: -4%
- inhibition [2]: 75%
- Activity (NCI-H1299 [3]): 2.24%
- inhibition [4]: 9%
- inhibition [5]: Active
- inhibition [6]: -1%
- inhibition [7]: 8%
- inhibition [8]: 79%
- inhibition [9]: 8%
- inhibition [10]: 54%
- inhibition [11]: 24%
- inhibition (NCI-H1299 [12]): Dose-dependent effect
